# Only some compounds are listed: those with a hit (about 5.5% of all), similar ones and a draw of the others.
# PLAP act – activates human placental alkaline phosphatase; purified PLAP enzyme, luminescent substrate read-out; hits give high values; activation fold at 20 µM; AID 696; 96,000 compounds, 1.2% hits; P05187; in the data active = activation fold above about 2
# Ecoli WT expand – growth inhibitors of E. coli BW25113 wild type; AID 710; growth inhibition, % at 100 µM; 98,000 compounds, 0.15% hits; OD600 absorbance;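 active = growth inhibition above about 50% at one test dose, limit read from the data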;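 note: growth measured after 20 h incubation at 37 °C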
# PostGolgi yeast – growth inhibition of a yeast mutant, post-Golgi transport screen; post-Golgi transport phenotypic cell assay; inhibition, % at 10 µM; 98,000 compounds, 0.9% hits;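 note: yeast cells grown in 1536-well plates; yeast grown about 18 h at 30C before absorbance read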
# PostGolgi ctrl – inhibits growth of the yeast control strain; efflux-deficient yeast background strain, growth absorbance A615, 16 h; inhibition, % at 10 µM; 98,000 compounds, 5% hits
# HePTP inh – inhibitors of human HePTP phosphatase | recombinant HePTP phosphatase activity, OD absorbance | inhibition, % at 20 µM | 110,000 compounds, 0.64% hits; in the data active = inhibition above about 50%;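 note: plate controls were vehicle for no effect and reference inhibitor for full effect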
# Target sequence (P35236 whole entry, looked up): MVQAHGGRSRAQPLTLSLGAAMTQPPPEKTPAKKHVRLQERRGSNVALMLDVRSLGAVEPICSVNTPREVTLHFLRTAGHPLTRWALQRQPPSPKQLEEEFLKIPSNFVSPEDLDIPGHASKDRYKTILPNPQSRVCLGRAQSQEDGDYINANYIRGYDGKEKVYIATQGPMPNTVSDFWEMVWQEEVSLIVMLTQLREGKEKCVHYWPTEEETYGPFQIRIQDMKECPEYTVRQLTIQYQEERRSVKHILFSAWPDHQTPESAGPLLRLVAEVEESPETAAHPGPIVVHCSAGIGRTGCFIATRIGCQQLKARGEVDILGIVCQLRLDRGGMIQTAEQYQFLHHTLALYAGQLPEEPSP
# tolC growth inh – E. coli tolC mutant growth inhibition | E. coli BW25113 tolC mutant growth, OD615 | growth inhibition, % at 10 µM (by protocol) | 65,000 compounds, 2.2% hits | AID 573;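 active = growth inhibition at or above a cutoff equal to the mean over every tested compound plus 3 SD, cut at about 60% in these data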;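 note: growth measured after 20 h incubation at 37 °C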
#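 Signal: optical density read at 615 nm; Assay system: E. coli ΔtolC::kan strain BW25113; Times: 20 h incubation with compound, 37 °C; Dosing: 10 µM final, single dose.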
# * marks the source's active call; other numbers are inactive results; x = not tested or not shown. Cut-off read from the data, not from the text of the source, unless noted: active = inhibition above about 30%; inactive = the rest.
SMILES,PLAP act,Ecoli WT expand,PostGolgi yeast,PostGolgi ctrl,HePTP inh,tolC growth inh
O=C(C1c2ccccc2Oc2ccccc21)N1CCN(c2ccc(Cl)cc2)CC1,1.5,-24.0,-10.5,37.4*,x,x
Cn1c(CSc2nc3ccccc3s2)nc2ccccc21,1.2,-7.0,-2.7,15.7,-8.2,71.9*
Oc1ccc(Br)cc1C=Nc1cccc2ccccc12,x,x,x,x,8.4,x
Cc1cc(NCCCn2ccnc2)n2c(nc3ccccc32)c1C#N,0.8,-6.0,7.0,4.8,-6.1,-9.2
CCN1C(=O)/C(=C\c2ccc(-c3ccc(C(=O)O)cc3)o2)N(CC)C1=S,x,x,x,x,2.5,x
Cc1cc(C)cc(OC(=O)CS(=O)c2ccc(C(F)(F)F)cc2[N+](=O)[O-])c1 (stereo not given),1,3.0,12.9,35.2*,x,x
COC(=O)c1[nH]c2ccc(C)cc2c1NC(=O)Oc1ccccc1,0.8,-5.0,16.0,0.4,x,x
COC(=O)c1ccc(-n2c(C)cc(/C=C3\NC(=S)NC3=O)c2C)cc1,x,x,x,x,5.7,x
CCCCN=c1scc(-c2ccc3c(c2)NC(=O)CO3)n1N=C1CCCC1,0.9,22.0,3.1,64.5*,x,x
Cc1[nH]n(-c2ccccc2)c(=O)c1C(c1c(Cl)cccc1Cl)c1c(C)[nH]n(-c2ccccc2)c1=O,x,x,x,x,10.5,x
Cc1c(NC(=O)c2ccc(I)o2)cccc1-c1nc2ccccc2s1,x,x,x,x,1.8,x
O=C(Nc1cnc2sccn2c1=O)c1ccc(Cl)cc1Cl,1.1,2.0,-2.9,32.2*,x,x
O=C1CC2(CON=C2c2ccc(F)cc2)C(=O)N1c1ccc(F)cc1 (stereo not given),1.1,4.0,5.3,32.9*,2.2,-21.8
COc1ccccc1CNC(=O)C(=O)Nc1cccc(Cl)c1,x,x,x,x,6.9,x
O=C(NC(=S)Nc1cc([N+](=O)[O-])cc(Cl)c1O)c1ccccc1,x,x,x,x,-6.9,x
CCSCCOC(=O)C1=C(C)NC2=C(C(=O)CCC2)C1c1ccc(OC)c(OCc2ccccc2)c1 (stereo not given),x,x,x,x,9.4,x
Cc1nn(Cc2cccc(C(=O)N3N=C(C(F)F)CC3(O)C(F)F)c2)c(C)c1[N+](=O)[O-] (stereo not given),1.5,-9.0,-2.5,5.1,x,x
CCc1ccc(OCC(O)CN2CCN(c3ccccc3)CC2)cc1 (stereo not given),1.3,10.0,6.5,32.6*,10.2,7.2
COc1ccc(Cl)cc1C(=O)Nc1cccc(S(N)(=O)=O)c1,x,x,x,x,0.3,x
Oc1c(-c2cc(-c3ccco3)[nH]n2)ccc2ccccc12,1.9,-8.0,2.1,8.6,11.3,10.4
O=C(N/N=C/c1c[nH]c2ccccc12)c1ccn(Cc2ccc(Cl)cc2Cl)n1,1,-5.0,5.6,9.8,x,x
Cc1ccc(-c2noc(CCC(=O)N3CCN(c4cccc(C(F)(F)F)c4)CC3)n2)cc1,1,-1.0,2.2,15.3,1.9,63.7*
Fc1ccc(-n2nnnc2-c2cnc(-c3cccs3)nc2C(F)(F)F)cc1,1,-7.0,1.1,45.5*,x,x
CCN1N=C(c2ccccc2)Cn2c1nc1ccccc12,1.7,-8.0,17.1,30.4*,x,x
Cc1ccc(-c2ccc(/C=C3/SC(=S)NC3=O)o2)cc1Cl,x,x,x,x,8.2,x
SMILES,PLAP act,Ecoli WT expand,PostGolgi yeast,PostGolgi ctrl,HePTP inh,tolC growth inh
CC(C)N1C(=O)C2C(C(=O)NCc3ccccc3)C3C=CC2(O3)C1C(=O)NC(C)(C)C (stereo not given),1.1,0.0,6.4,42.1*,10.4,-10.1
Cc1cc(N2CCN(C)CC2)nc2ccc(NC(=O)c3ccc(Br)o3)cc12,1.6,9.0,16.6,32.1*,7.4,11.4
CCOc1ccc(NC(=O)c2cnn(-c3ccccc3)c2NC(=O)c2ccc(C)cc2)cc1,x,x,x,x,-2.9,x
O=C(CC1Sc2ccccc2NC1=O)Nc1ccccc1NC(=O)CC1Sc2ccccc2NC1=O (stereo not given),x,x,x,x,-10.1,x
CCOc1ccccc1OCCCOc1ccc(C)cc1Br,1,4.0,-5.5,1.6,x,x
O=C(Nc1nc(-c2ccc([N+](=O)[O-])cc2)cs1)C1CC1c1ccccc1 (stereo not given),x,x,x,x,-5.3,x
Cc1nn(-c2ccccc2)c2sc(C(=O)N3CCCCC3)cc12,1.4,-6.0,-0.8,22.5,9.5,0.0
Cc1ccc(C(=O)c2coc3c2C(=O)C(=O)c2ccccc2-3)cc1,0.9,-11.0,80.6*,70.5*,x,x
Cc1c(OC(C)C)ccc2c(-c3ccccc3)cc(=O)oc12,x,x,x,x,-5.3,x
Cc1ccc(C(=O)COc2cc(OCC(=O)c3ccc(C)cc3)c3c(C)cc(=O)oc3c2)cc1,x,x,x,x,1.7,x
O=c1c(/C=C(\O)c2ccccc2)nc2ccccc2n1-c1ccccc1,1.1,-8.0,-9.6,30.4*,9.1,x
Nn1c(SCc2nc3ccccc3[nH]2)nnc1C1CCCCC1,2.1*,9.0,2.8,-3.0,2.8,-8.1
COc1ccccc1NC(=O)CC1S/C(=N\N=C(/C)c2ccc(Cl)cc2)NC1=O (stereo not given),x,x,x,x,-14.0,x
Cc1ccc(S(=O)(=O)N/N=C2/CC(c3ccccc3)Oc3ccccc32)cc1[N+](=O)[O-] (stereo not given),1.7,-8.0,-7.7,36.1*,x,x
O=C(Nc1ccc2c(c1)OCO2)c1cnn2c(C(F)(F)F)cc(-c3ccco3)nc12,1.3,-16.0,-6.0,8.0,5.6,-0.3
Cc1cccc(Cn2c(N3CCc4ccccc4C3)nc3c2c(=O)[nH]c(=O)n3C)c1,0.9,-6.0,2.2,9.9,x,x
CC12CCC(C(=O)N(Cc3ccccc3)Cc3ccccc3)(OC1=O)C2(C)C (stereo not given),1.5,-10.0,-2.7,38.1*,x,x
CCOc1ccc(N/C=C\C(=O)c2ccc(F)cc2)c([N+](=O)[O-])c1,x,x,x,x,2.0,x
c1ccc2c(N3CCCC3)nc(-c3ccncc3)nc2c1,0.9,-9.0,56.7*,61.5*,8.1,48.0
CCc1ccccc1NC(=O)/C(=C/c1ccco1)c1ccccc1,0.7,-3.0,-2.2,34.9*,x,x
Cc1cccc(C(=O)Nc2ccc(OC(F)(F)F)cc2)c1,x,x,x,x,7.5,x
CC(C)c1cc(N2CCN(C(=O)c3ccco3)CC2)n2c(nc3ccccc32)c1C#N,1.1,3.0,-14.7,1.9,4.0,-0.6
O=C1C2C3C=CC(C3)C2C(=O)N1CNc1ccccc1 (stereo not given),0.9,2.0,7.0,20.0,-0.6,x
Cc1ccc(-c2nnn(CC(=O)N3CCCc4ccccc43)n2)cc1,0.9,-2.0,-11.6,9.1,x,x
Cc1nc2cc(NC(=O)Nc3nccs3)ccc2n1C,2*,4.0,-8.5,2.7,10.2,-12.8
Cc1nn(-c2ccccc2)c2sc(C(=O)N3CCc4ccccc4C3)cc12,1.4,-10.0,-0.5,44.8*,-3.0,27.1
Cc1oc(-c2ccccc2F)nc1CS(=O)(=O)CC(=O)N1CCN(c2ccccc2)CC1,1.4,-3.0,-4.5,36.8*,x,x
CCCOc1ccc(-c2nc(C#N)c(NCCCn3ccnc3)o2)cc1,0.9,-2.0,-1.1,6.3,x,x
O=C(O)C1CCCCC1C(=O)Nc1nc(-c2ccc(Br)cc2)cs1 (stereo not given),x,x,x,x,-7.4,x
CCc1nc(NCCN2CCOCC2)c(C#N)c2c1CCCC2,1.3,14.0,2.6,2.0,7.1,5.1

# Bioassay records as filed in PubChem.
